The values that follow come from paper PMC3077804 (ACS Chemical Biology, 2010).

In this experiment the target is T1, AarA (Providencia stuartii, UniProt P46116).
T1 sequence (P46116 1-281): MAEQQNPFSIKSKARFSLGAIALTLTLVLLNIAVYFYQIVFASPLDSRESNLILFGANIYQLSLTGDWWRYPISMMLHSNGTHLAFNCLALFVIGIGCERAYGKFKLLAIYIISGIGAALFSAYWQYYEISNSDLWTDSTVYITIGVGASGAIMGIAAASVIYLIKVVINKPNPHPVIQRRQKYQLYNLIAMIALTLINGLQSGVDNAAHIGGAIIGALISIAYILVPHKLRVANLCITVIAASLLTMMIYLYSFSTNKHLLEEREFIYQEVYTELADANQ
In words: In vitro fluorescent assay. It counts as biochemical. Conditions: SAR. The method, boiled down:
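Fluorogenic KSp21 peptide (600 nM) cleaved at 24−25 °C by 100 nM AarA or 37 nM chymotrypsin. Buffer: 25 mM Hepes pH 7.4, 5 mM EDTA, 5% glycerol, 0.5% DDM and 20% DMSO (final). Compound was preincubated with enzyme for 30 min at 25 °C, and the reaction was started with peptide. Stopped after 50−60 min, still in the linear phase, with 1 M phosphoric acid pH 1.5; fluorescence read.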

As for `Cc1ccc(S(=O)(=O)NC(CCCCN)C(=O)CCl)cc1` (centres unmarked) [TLCK], the “inhibitory activity against AarA in the fluorescent assay (in words)” value is “inactive”.

For the molecule `Cc1ccc(S(=O)(=O)N[C@@H](Cc2ccccc2)C(=O)CCl)cc1` [TPCK], the “inhibitory activity against AarA in the fluorescent assay (in words)” value is “inactive”.
